The source of these data is PubChem BioAssay.

Activity calls are given as the source filed them.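 Rule for the calls, unless noted: active = growth inhibition above 25% in both replicates, a cutoff set 3 SD above the mean; inconclusive = above 25% in only one replicate; inactive = the rest.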

A short description of the first experiment: S. cerevisiae growth inhibition in permissive medium (OD615), pilot counter-assay for S. cerevisiae lifespan shortening project, permissive growth control (AID 705). The settings on record: OD615, 24 h, at 10 µM, stronger effect = higher value. In outline:
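System: S. cerevisiae with engineered DeaD lifespan system / Measured by: absorbance (optical density) at 615 nm / Read-out: reduction in yeast growth (OD615) / Times: 4 h cell pre-growth, 24 h exposure at 30 °C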
`CCOC(=O)N1CCC(NC(=O)c2csc3c2CCCC3)CC1`: the growth inhibition was -3.1% (inactive).

On to `CC1CCCCN1C(=O)c1ccccc1NC(=O)c1ccco1` (stereo not drawn), for which the growth inhibition was -17.6% (inactive).

With `CCOC(=O)N1CCN(C(=O)CSc2nnc(-c3ccc(C(C)(C)C)cc3)o2)CC1`, the growth inhibition is -7.79% (inactive).

`O=C(CN1C(=O)CSc2ncccc21)N1CCOCC1`: the growth inhibition was 7% (inactive).

For `CN(C)S(=O)(=O)c1ccc(C(=O)Nc2nc(-c3cccs3)cs2)cc1`, the growth inhibition was -5.6% (inactive).

In the case of `CN(C)C=NC(=O)/C(C#N)=C1\CCc2ccccc2N1`, the growth inhibition is -9.21% (inactive).

As for `COc1cc2c(c(O)c1OC)C(=O)C(OC)CCC2` (stereo not drawn), the growth inhibition is 0.06% (inactive).

`COc1cc(NC(=O)c2cc3c(=O)n(C)c4ccccc4c3n2C)cc(OC)c1OC`: the growth inhibition is 1.8% (inactive).

For the compound `Cc1ccc(S(=O)(=O)/N=C/c2ccco2)cc1`, the growth inhibition is -11.7% (inactive).

Regarding `C=CCc1c(C)nc(SC)nc1Nc1ccc(C(C)=O)cc1`, the growth inhibition is -6.88% (inactive).

As to `O=C(O)CCCCCN1C(=O)C(=O)/C(=C(/O)c2ccccc2)C1c1ccccc1` (stereo not drawn), the growth inhibition is -21.2% (inactive).

As for `CCOC(=O)N1CCN(C(=O)c2cnn3ccccc23)CC1`, the growth inhibition is -9.02% (inactive).

Consider `Brc1cccc(-c2nnc3sc(CNCc4ccco4)cn23)c1`, for which the growth inhibition is 1.61% (inactive).

Regarding `O=C(Nc1ccccc1)OCC1CCCN2CCCCC12` (stereo not drawn), the growth inhibition is -12.9% (inactive).

As to `O=C(NCc1ccco1)c1ccc(S(=O)(=O)c2cccc(S(=O)(=O)N3CCOCC3)c2)cc1`, the growth inhibition was 19% (inactive).

For `CC1Cc2nc(SCC(=O)NCc3ccco3)n(-c3ccccc3)c(=O)c2S1` (stereo not drawn), the growth inhibition is -6.6% (inactive).

Regarding `CCc1ccc2[nH]cc(C(=O)OCCOC)c(=O)c2c1`, the growth inhibition is -19.9% (inactive).

Regarding `CC1CCc2c(sc3ncnc(NCCN4CCOCC4)c23)C1` (stereo not drawn), the growth inhibition is -7.6% (inactive).

With `O=C(c1cc(-c2ccccc2O)on1)N1CCCC1`, the growth inhibition is -4.15% (inactive).

As to `Cc1ccc(-c2nc(NC(=O)CSc3nnc4scc(-c5ccccc5)n34)ns2)cc1`, the growth inhibition was 0.135% (inactive).

For `COCCNC(=O)CS(=O)(=O)Cc1nc(-c2ccc(C)cc2)oc1C`, the growth inhibition was -7.2% (inactive).

Take `CCOc1cccc(C2c3c(oc4cc(C)c(C)cc4c3=O)C(=O)N2CCCN(C)C)c1` (stereo not drawn): the growth inhibition was 1.31% (inactive).

Turning to `COc1ccc(-c2nc(C#N)c(NC(C)C)o2)cc1`, the growth inhibition was -4.08% (inactive).

Regarding `O=C1CSC(c2nn(-c3ccccc3)cc2-c2cc3ccccc3oc2=O)N1Cc1ccco1` (stereo not drawn), the growth inhibition is -1.13% (inactive).

Take `O=C(NCCC1=CCCCC1)c1ccc2c(=O)n3c(nc2c1)CCCCC3`: the growth inhibition is -10.1% (inactive).

As for `O=C(Cn1c(=O)oc2cc(S(=O)(=O)N3CCCC3)ccc21)N1CCN(c2ccccn2)CC1`, the growth inhibition is 4.62% (inactive).

In the case of `Cc1onc(-c2c(F)cccc2Cl)c1C(=O)OCC(=O)Nc1c(C)n(C)n(-c2ccccc2)c1=O`, the growth inhibition is -3.96% (inactive).

Take `COCCNC(=O)CN1C(=O)CSc2cc(S(=O)(=O)N3CCCCCC3)ccc21`: the growth inhibition was -5.04% (inactive).

Turning to `O=C(O)c1ccccc1C(=O)c1cccs1`, the growth inhibition is -14.9% (inactive).

Turning to `CCCC(=O)Nc1ccccc1-c1nnc(SC)[nH]c1=O`, the growth inhibition is -10.4% (inactive).

Regarding `COCCNC(=O)CN1C(=O)COc2ccc(Cl)cc21`, the growth inhibition is -4.28% (inactive).

In the case of `O=C(NCCC1=CCCCC1)C1CCN(c2nnc(-n3cccc3)s2)CC1`, the growth inhibition is 3.32% (inactive).

For the compound `COc1ccc(C2C(C(=O)Nc3ccccn3)=C(C)Nc3ncnn32)c(OC)c1` (stereo not drawn), the growth inhibition was -8.54% (inactive).

`Cc1cc(C)c2c(n1)SCC(=O)N2CC(=O)NCCC1=CCCCC1`: the growth inhibition is -0.205% (inactive).

`COCCNC(=O)C1CCN(S(=O)(=O)c2ccccc2)CC1`: the growth inhibition was -2.1% (inactive).

Take `NC(=O)c1ccsc1NC(=O)C1CCCCC1`: the growth inhibition is -3.66% (inactive).

Regarding `CCOc1ccc(-c2nc(C#N)c(N3CCN(Cc4ccccc4)CC3)o2)cc1`, the growth inhibition is -4.62% (inactive).

`CCOC(=O)C1=C(C)NC(=O)NC1c1ccc(N(CC)CC)cc1` (stereo not drawn): the growth inhibition is -11.1% (inactive).

`N#CC1=C(N)OC2=C(C(=O)CCC2)C1c1ccsc1` (stereo not drawn): the growth inhibition is -7.86% (inactive).

A short description of another experiment: S. cerevisiae growth inhibition in restrictive medium, OD615, pilot screen, restrictive growth control, yeast lifespan reduction project (AID 706;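 active = growth inhibition above a set limit, 3 SD over mean compound inhibition, in both replicates, cut at about 43% in these data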;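 note: modified DeaD lifespan yeast strain shifted to restrictive glucose medium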). The settings on record: OD615, 48 h, at 10 µM, stronger effect = higher value. Summed up:
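System: Engineered S. cerevisiae DeaD strain | Buffer or medium: Glucose-based CSMM-D restrictive medium | Schedule: 4 h pre-incubation, 48 h exposure at 30 °C | Technique: Optical density at 615 nm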
Take `CCOC(=O)N1CCC(NC(=O)c2csc3c2CCCC3)CC1`: the growth inhibition is -14.7% (inactive).

On to `CC1CCCCN1C(=O)c1ccccc1NC(=O)c1ccco1` (stereo not drawn), for which the growth inhibition was -14.8% (inactive).

Consider `CCOC(=O)N1CCN(C(=O)CSc2nnc(-c3ccc(C(C)(C)C)cc3)o2)CC1`, for which the growth inhibition was 8.32% (inactive).

With `O=C(CN1C(=O)CSc2ncccc21)N1CCOCC1`, the growth inhibition was -0.87% (inactive).

With `CN(C)S(=O)(=O)c1ccc(C(=O)Nc2nc(-c3cccs3)cs2)cc1`, the growth inhibition is -13.7% (inactive).

Take `CN(C)C=NC(=O)/C(C#N)=C1\CCc2ccccc2N1`: the growth inhibition was -2.15% (inactive).

Consider `COc1cc2c(c(O)c1OC)C(=O)C(OC)CCC2` (stereo not drawn), for which the growth inhibition was -2.16% (inactive).

As for `COc1cc(NC(=O)c2cc3c(=O)n(C)c4ccccc4c3n2C)cc(OC)c1OC`, the growth inhibition was 7.94% (inactive).

As to `Cc1ccc(S(=O)(=O)/N=C/c2ccco2)cc1`, the growth inhibition is -12.3% (inactive).

With `C=CCc1c(C)nc(SC)nc1Nc1ccc(C(C)=O)cc1`, the growth inhibition was -6.6% (inactive).

With `O=C(O)CCCCCN1C(=O)C(=O)/C(=C(/O)c2ccccc2)C1c1ccccc1` (stereo not drawn), the growth inhibition was -18.6% (inactive).

`CCOC(=O)N1CCN(C(=O)c2cnn3ccccc23)CC1`: the growth inhibition is -2.02% (inactive).

In the case of `Brc1cccc(-c2nnc3sc(CNCc4ccco4)cn23)c1`, the growth inhibition is 47.3% (active).

Take `O=C(Nc1ccccc1)OCC1CCCN2CCCCC12` (stereo not drawn): the growth inhibition is -13.1% (inactive).

In the case of `O=C(NCc1ccco1)c1ccc(S(=O)(=O)c2cccc(S(=O)(=O)N3CCOCC3)c2)cc1`, the growth inhibition was 2.85% (inactive).

On to `CC1Cc2nc(SCC(=O)NCc3ccco3)n(-c3ccccc3)c(=O)c2S1` (stereo not drawn), for which the growth inhibition is -7.02% (inactive).

For `CCc1ccc2[nH]cc(C(=O)OCCOC)c(=O)c2c1`, the growth inhibition is 0.075% (inactive).

As for `CC1CCc2c(sc3ncnc(NCCN4CCOCC4)c23)C1` (stereo not drawn), the growth inhibition was -5.73% (inactive).

Regarding `O=C(c1cc(-c2ccccc2O)on1)N1CCCC1`, the growth inhibition is -3.9% (inactive).

`Cc1ccc(-c2nc(NC(=O)CSc3nnc4scc(-c5ccccc5)n34)ns2)cc1`: the growth inhibition is 0.99% (inactive).

In the case of `COCCNC(=O)CS(=O)(=O)Cc1nc(-c2ccc(C)cc2)oc1C`, the growth inhibition was -29% (inactive).

Turning to `CCOc1cccc(C2c3c(oc4cc(C)c(C)cc4c3=O)C(=O)N2CCCN(C)C)c1` (stereo not drawn), the growth inhibition was -0.895% (inactive).

With `COc1ccc(-c2nc(C#N)c(NC(C)C)o2)cc1`, the growth inhibition was -2.25% (inactive).

Regarding `O=C1CSC(c2nn(-c3ccccc3)cc2-c2cc3ccccc3oc2=O)N1Cc1ccco1` (stereo not drawn), the growth inhibition is 1.33% (inactive).

In the case of `O=C(NCCC1=CCCCC1)c1ccc2c(=O)n3c(nc2c1)CCCCC3`, the growth inhibition was -2.77% (inactive).

On to `O=C(Cn1c(=O)oc2cc(S(=O)(=O)N3CCCC3)ccc21)N1CCN(c2ccccn2)CC1`, for which the growth inhibition was 6.56% (inactive).

Take `Cc1onc(-c2c(F)cccc2Cl)c1C(=O)OCC(=O)Nc1c(C)n(C)n(-c2ccccc2)c1=O`: the growth inhibition is -1.53% (inactive).

As for `COCCNC(=O)CN1C(=O)CSc2cc(S(=O)(=O)N3CCCCCC3)ccc21`, the growth inhibition is -4.12% (inactive).

As for `O=C(O)c1ccccc1C(=O)c1cccs1`, the growth inhibition is -17.1% (inactive).

In the case of `CCCC(=O)Nc1ccccc1-c1nnc(SC)[nH]c1=O`, the growth inhibition is 1.72% (inactive).

`COCCNC(=O)CN1C(=O)COc2ccc(Cl)cc21`: the growth inhibition is 6.35% (inactive).

As to `O=C(NCCC1=CCCCC1)C1CCN(c2nnc(-n3cccc3)s2)CC1`, the growth inhibition is 4.32% (inactive).

With `COc1ccc(C2C(C(=O)Nc3ccccn3)=C(C)Nc3ncnn32)c(OC)c1` (stereo not drawn), the growth inhibition is -6.24% (inactive).

As to `Cc1cc(C)c2c(n1)SCC(=O)N2CC(=O)NCCC1=CCCCC1`, the growth inhibition was 4.58% (inactive).

Consider `COCCNC(=O)C1CCN(S(=O)(=O)c2ccccc2)CC1`, for which the growth inhibition was -7.54% (inactive).

With `NC(=O)c1ccsc1NC(=O)C1CCCCC1`, the growth inhibition was -5.7% (inactive).

Take `CCOc1ccc(-c2nc(C#N)c(N3CCN(Cc4ccccc4)CC3)o2)cc1`: the growth inhibition was 8.5% (inactive).

`CCOC(=O)C1=C(C)NC(=O)NC1c1ccc(N(CC)CC)cc1` (stereo not drawn): the growth inhibition is -3.54% (inactive).

Regarding `N#CC1=C(N)OC2=C(C(=O)CCC2)C1c1ccsc1` (stereo not drawn), the growth inhibition is -3.94% (inactive).
